In ChEMBL document CHEMBL1138555, “N-acylated and N,N'-diacylated imidazolidine-2-thione derivatives and N,N'-diacylated tetrahydropyrimidine-2(1H)-thione analogues: synthesis and antiproliferative activity” (Eur J Med Chem, 2009):

tested on: K562; assay: Growth inhibition of human K562 cells after 48 hrs by sulforhodamine B assay; type: functional; details: K562, 48 h
Outline: (§1)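 NCI screen panel. Five 10-fold concentrations from 10^-4 to 10^-8 M. Exposure for the last 48 h of a 72 h incubation. Growth estimated by sulforhodamine B protein assay. GI50 is the concentration giving 50% growth inhibition. Where that level was not reached or was exceeded, the value is given as above or below the highest or lowest concentration tested.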

SMILES	GI50 [µM]
COc1cc(C(=O)N2CCN(C=O)C2=S)cc(OC)c1OC	30.8

tested on: A498; assay: Growth inhibition of human A498 cells after 48 hrs by sulforhodamine B assay; type: functional; details: A498, 48 h; outline: as §1

SMILES	GI50 [µM]
COc1cc(C(=O)N2CCN(C=O)C2=S)cc(OC)c1OC	20.5

tested on: PC-3; assay: Growth inhibition of human PC3 cells after 48 hrs by sulforhodamine B assay; type: functional; details: PC-3, 48 h; outline: as §1

SMILES	GI50 [µM]
COc1cc(C(=O)N2CCN(C=O)C2=S)cc(OC)c1OC	22.2

tested on: SF-268; assay: Growth inhibition of human SF268 cells after 48 hrs by sulforhodamine B assay; type: functional; details: SF-268, 48 h; outline: as §1

SMILES	GI50 [µM]
COc1cc(C(=O)N2CCN(C=O)C2=S)cc(OC)c1OC	21.4

tested on: U-251; assay: Growth inhibition of human U251 cells after 48 hrs by sulforhodamine B assay; type: functional; details: U-251, 48 h
Outline: (§2)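 NCI in vitro panel screen. Compounds tested at five 10-fold dilutions, 10^-4 to 10^-8 M. Cells in 96-well plates were exposed for the last 48 h of a 72 h incubation. Viability/growth was read by sulforhodamine B protein assay. GI50 is the concentration giving 50% growth inhibition. Values beyond the tested range are reported as greater or less than the maximum or minimum concentration.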

SMILES	GI50 [µM]
COc1cc(C(=O)N2CCN(C=O)C2=S)cc(OC)c1OC	16.4

tested on: HCT-15; assay: Growth inhibition of human HCT15 cells after 48 hrs by sulforhodamine B assay; type: functional; details: HCT-15, 48 h; outline: as §1

SMILES	GI50 [µM]
COc1cc(C(=O)N2CCN(C=O)C2=S)cc(OC)c1OC	25.6

tested on: HCC 2998; assay: Growth inhibition of human HCC2998 cells after 48 hrs by sulforhodamine B assay; type: functional; details: HCC 2998, 48 h; outline: as §1

SMILES	GI50 [µM]
COc1cc(C(=O)N2CCN(C=O)C2=S)cc(OC)c1OC	19.8

tested on: HL-60(TB); assay: Growth inhibition of human HL-60(TB) cells after 48 hrs by sulforhodamine B assay; type: functional; details: HL-60, 48 h
Outline: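 NCI 60-cell-line screen protocol: cells exposed to compound at five 10-fold dilutions from 10^-4 to 10^-8 M for the last 48 h of a 72 h incubation. Sulforhodamine B protein assay estimated viability/growth. GI50 (50% growth inhibition) derived; where not reached or exceeded, reported as greater or less than the highest or lowest concentration tested.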

SMILES	GI50 [µM]
COc1cc(C(=O)N2CCN(C=O)C2=S)cc(OC)c1OC	23.4

tested on: ACHN; assay: Growth inhibition of human ACHN cells after 48 hrs by sulforhodamine B assay; type: functional; details: not given; outline: as §1

SMILES	GI50 [µM]
COc1cc(C(=O)N2CCN(C=O)C2=S)cc(OC)c1OC	20.1

tested on: MOLT-4; assay: Growth inhibition of human MOLT4 cells after 48 hrs by sulforhodamine B assay; type: functional; details: MOLT-4, 48 h; outline: as §1

SMILES	GI50 [µM]
COc1cc(C(=O)N2CCN(C=O)C2=S)cc(OC)c1OC	29.4

tested on: SK-MEL-2; assay: Growth inhibition of human SK-MEL-2 cells after 48 hrs by sulforhodamine B assay; type: functional; details: SK-MEL-2, 48 h; outline: as §1

SMILES	GI50 [µM]
COc1cc(C(=O)N2CCN(C=O)C2=S)cc(OC)c1OC	19.9

tested on: SN12C; assay: Growth inhibition of human SN12C cells after 48 hrs by sulforhodamine B assay; type: functional; details: not given; outline: as §2

SMILES	GI50 [µM]
COc1cc(C(=O)N2CCN(C=O)C2=S)cc(OC)c1OC	20.2

tested on: SNB-75; assay: Growth inhibition of human SNB75 cells after 48 hrs by sulforhodamine B assay; type: functional; details: SNB-75, 48 h; outline: as §2

SMILES	GI50 [µM]
COc1cc(C(=O)N2CCN(C=O)C2=S)cc(OC)c1OC	10.9

tested on: OVCAR-3; assay: Growth inhibition of human OVCAR-3 cells after 48 hrs by sulforhodamine B assay; type: functional; details: OVCAR-3, 48 h; outline: as §1

SMILES	GI50 [µM]
COc1cc(C(=O)N2CCN(C=O)C2=S)cc(OC)c1OC	16.9

tested on: OVCAR-8; assay: Growth inhibition of human OVCAR8 cells after 48 hrs by sulforhodamine B assay; type: functional; details: OVCAR-8, 48 h; outline: as §1

SMILES	GI50 [µM]
COc1cc(C(=O)N2CCN(C=O)C2=S)cc(OC)c1OC	24

tested on: BT-549; assay: Growth inhibition of human BT549 cells after 48 hrs by sulforhodamine B assay; type: functional; details: BT-549, 48 h; outline: as §1

SMILES	GI50 [µM]
COc1cc(C(=O)N2CCN(C=O)C2=S)cc(OC)c1OC	25

tested on: TK-10; assay: Growth inhibition of human TK10 cells after 48 hrs by sulforhodamine B assay; type: functional; details: TK-10, 48 h; outline: as §2

SMILES	GI50 [µM]
COc1cc(C(=O)N2CCN(C=O)C2=S)cc(OC)c1OC	17.1

tested on: RXF 393; assay: Growth inhibition of human RXF393 cells after 48 hrs by sulforhodamine B assay; type: functional; details: RXF 393, 48 h; outline: as §1

SMILES	GI50 [µM]
COc1cc(C(=O)N2CCN(C=O)C2=S)cc(OC)c1OC	16.1

tested on: HCT-116; assay: Growth inhibition of human HCT116 cells after 48 hrs by sulforhodamine B assay; type: functional; details: HCT-116, 48 h; outline: as §1

SMILES	GI50 [µM]
COc1cc(C(=O)N2CCN(C=O)C2=S)cc(OC)c1OC	35.6

tested on: IGROV-1; assay: Growth inhibition of human IGROV1 cells after 48 hrs by sulforhodamine B assay; type: functional; details: IGROV-1, 48 h; outline: as §1

SMILES	GI50 [µM]
COc1cc(C(=O)N2CCN(C=O)C2=S)cc(OC)c1OC	21.9

tested on: LOX IMVI; assay: Growth inhibition of human LOXIMVI cells after 48 hrs by sulforhodamine B assay; type: functional; details: not given; outline: as §1

SMILES	GI50 [µM]
COc1cc(C(=O)N2CCN(C=O)C2=S)cc(OC)c1OC	16.4

tested on: DU-145; assay: Growth inhibition of human DU145 cells after 48 hrs by sulforhodamine B assay; type: functional; details: DU-145, 48 h; outline: as §1

SMILES	GI50 [µM]
COc1cc(C(=O)N2CCN(C=O)C2=S)cc(OC)c1OC	19.6

tested on: MDA-N; assay: Growth inhibition of human MDA-N cells after 48 hrs by sulforhodamine B assay; type: functional; details: not given
Outline: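 NCI screen panel. Five 10-fold concentrations from 10^-4 to 10^-8 M. Exposure for the last 48 h of a 72 h incubation. Growth estimated by sulforhodamine B protein assay. Where that level was not reached or was exceeded, the value is given as above or below the highest or lowest concentration tested.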

SMILES	GI50 [µM]
COc1cc(C(=O)N2CCN(C=O)C2=S)cc(OC)c1OC	17.9

tested on: M14; assay: Growth inhibition of human M14 cells after 48 hrs by sulforhodamine B assay; type: functional; details: M14, 48 h; outline: as §1

SMILES	GI50 [µM]
COc1cc(C(=O)N2CCN(C=O)C2=S)cc(OC)c1OC	20.6

tested on: HT-29; assay: Growth inhibition of human HT-29 cells after 48 hrs by sulforhodamine B assay; type: functional; details: HT-29, 48 h; outline: as §1

SMILES	GI50 [µM]
COc1cc(C(=O)N2CCN(C=O)C2=S)cc(OC)c1OC	26.7

tested on: NCI-H23; assay: Growth inhibition of human NCI-H23 cells after 48 hrs by sulforhodamine B assay; type: functional; details: NCI-H23, 48 h; outline: as §1

SMILES	GI50 [µM]
COc1cc(C(=O)N2CCN(C=O)C2=S)cc(OC)c1OC	25.9

tested on: CAKI-1; assay: Growth inhibition of human Caki1 cells after 48 hrs by sulforhodamine B assay; type: functional; details: CAKI-1, 48 h; outline: as §1

SMILES	GI50 [µM]
COc1cc(C(=O)N2CCN(C=O)C2=S)cc(OC)c1OC	13.6

tested on: EKVX; assay: Growth inhibition of human EKVX cells after 48 hrs by sulforhodamine B assay; type: functional; details: not given; outline: as §1

SMILES	GI50 [µM]
COc1cc(C(=O)N2CCN(C=O)C2=S)cc(OC)c1OC	31.8

tested on: KM12; assay: Growth inhibition of human KM12 cells after 48 hrs by sulforhodamine B assay; type: functional; details: KM12, 48 h; outline: as §1

SMILES	GI50 [µM]
COc1cc(C(=O)N2CCN(C=O)C2=S)cc(OC)c1OC	14.4

tested on: MDA-MB-435; assay: Growth inhibition of human MDA-MB-435 cells after 48 hrs by sulforhodamine B assay; type: functional; details: MDA-MB-435, 48 h; outline: as §1

SMILES	GI50 [µM]
COc1cc(C(=O)N2CCN(C=O)C2=S)cc(OC)c1OC	15.5

tested on: SF-539; assay: Growth inhibition of human SF539 cells after 48 hrs by sulforhodamine B assay; type: functional; details: SF-539, 48 h; outline: as §1

SMILES	GI50 [µM]
COc1cc(C(=O)N2CCN(C=O)C2=S)cc(OC)c1OC	21.3

tested on: NCI-H522; assay: Growth inhibition of human NCI-H522 cells after 48 hrs by sulforhodamine B assay; type: functional; details: NCI-H522, 48 h; outline: as §1

SMILES	GI50 [µM]
COc1cc(C(=O)N2CCN(C=O)C2=S)cc(OC)c1OC	5.8

tested on: A549; assay: Growth inhibition of human A549 cells after 48 hrs by sulforhodamine B assay; type: functional; details: A549, 48 h; outline: as §1

SMILES	GI50 [µM]
COc1cc(C(=O)N2CCN(C=O)C2=S)cc(OC)c1OC	33.2

tested on: UO-31; assay: Growth inhibition of human UO31 cells after 48 hrs by sulforhodamine B assay; type: functional; details: UO-31, 48 h; outline: as §2

SMILES	GI50 [µM]
COc1cc(C(=O)N2CCN(C=O)C2=S)cc(OC)c1OC	0.07

tested on: HOP-62; assay: Growth inhibition of human HOP62 cells after 48 hrs by sulforhodamine B assay; type: functional; details: HOP-62, 48 h; outline: as §1

SMILES	GI50 [µM]
COc1cc(C(=O)N2CCN(C=O)C2=S)cc(OC)c1OC	20

tested on: OVCAR-4; assay: Growth inhibition of human OVCAR4 cells after 48 hrs by sulforhodamine B assay; type: functional; details: OVCAR-4, 48 h; outline: as §1

SMILES	GI50 [µM]
COc1cc(C(=O)N2CCN(C=O)C2=S)cc(OC)c1OC	24.1

tested on: NCI-H322M; assay: Growth inhibition of human NCI-H322M cells after 48 hrs by sulforhodamine B assay; type: functional; details: not given; outline: as §1

SMILES	GI50 [µM]
COc1cc(C(=O)N2CCN(C=O)C2=S)cc(OC)c1OC	24.8

tested on: NCI/ADR-RES; assay: Growth inhibition of human NCI/ADR-RES cells after 48 hrs by sulforhodamine B assay; type: functional; details: not given; outline: as §1

SMILES	GI50 [µM]
COc1cc(C(=O)N2CCN(C=O)C2=S)cc(OC)c1OC	36.1

tested on: MT4; assay: Antiproliferative activity against human MT4 cells assessed as reduction of growth by MTT assay; type: functional, cell-based; details: not given
Outline: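 MT-4 lymphoblastoid T cells (ATCC) in RPMI 1640 with 10% FCS, penicillin/streptomycin, checked for mycoplasma. 1 × 10⁴ mock-infected cells per well with serial dilutions from a 100 mM DMSO stock. Incubated 4 days at 37 °C, viable cells counted by MTT. IC50 versus untreated controls by linear regression. Mean of three separate experiments.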

SMILES	IC50 [µM]
COc1cc(C(=O)N2CCN(C=O)C2=S)cc(OC)c1OC	13
